High-throughput results deposited in PubChem BioAssay by Sanford-Burnham Center for Chemical Genomics.
In the library only some 2% were active in any assay of this set; here they are far more common.
DNMT1 inh: blocks human DNA methyltransferase DNMT1. inhibition (reported as % activation of signal), % at 10 µM. hit rate 0.83% among 360,000. P26358. DNMT1 molecular beacon, Hinp1I cleavage, fluorescence; in the data active = inhibition above about 50%
CSN inh: blocks human CSN-mediated cullin deneddylation | hit rate 0.38% among 360,000 | inhibition, % at 12.5 µM | Q92905 | Purified CSN, SCF-Nedd8-OG deneddylation, fluorescence polarization;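 active = pattern-corrected inhibition above about 35%, with an unprinted fluorescence ratio check between 0.5 and 1.5, limit read from the data, passing the limit was not always enough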;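 also: 0% = enzyme with substrate and 100% = substrate without enzyme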
Target sequence (Q92905 whole entry, looked up, one chain of several): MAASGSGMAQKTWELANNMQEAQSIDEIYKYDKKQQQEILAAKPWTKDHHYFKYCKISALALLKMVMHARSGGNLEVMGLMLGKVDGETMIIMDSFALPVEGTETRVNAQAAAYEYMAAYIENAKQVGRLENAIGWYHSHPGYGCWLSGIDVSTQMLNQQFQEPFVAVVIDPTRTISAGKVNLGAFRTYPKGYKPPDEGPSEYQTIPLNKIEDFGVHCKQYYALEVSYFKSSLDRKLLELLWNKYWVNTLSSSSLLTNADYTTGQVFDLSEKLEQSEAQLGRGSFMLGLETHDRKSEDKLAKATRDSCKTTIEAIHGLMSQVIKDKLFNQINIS
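Test system: purified human Csn5 enzyme expressed in HEK293T cells. Amount: 0.24 nM enzyme. Reagent: SCFSkp2-Nedd8OG substrate at 10 nM final. Schedule: 90 min incubation of compound, enzyme and substrate at room temperature. Detection: fluorescence polarization. Read-out: % inhibition of substrate cleavage by Csn5.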
LMPTP inh: LMPTP (human) inhibition; hit rate 0.22% among 360,000; P24666; recombinant LMPTP-A, OMFP fluorogenic substrate, fluorescence intensity; inhibition, % at 20 µM; AID 651560;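 active = compounds that cut the enzyme signal by at least half of the control window in the single-dose screen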;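 also: plate controls were DMSO wells with enzyme plus substrate for no effect and substrate without enzyme for full effect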
Target sequence (P24666 whole entry, looked up): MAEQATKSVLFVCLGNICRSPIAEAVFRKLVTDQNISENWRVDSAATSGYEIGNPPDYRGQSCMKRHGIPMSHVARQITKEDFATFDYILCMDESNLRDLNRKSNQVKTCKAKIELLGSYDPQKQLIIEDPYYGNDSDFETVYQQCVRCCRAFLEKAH
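test system = LMPTP-A | amount = 0.625 nM LMPTP-A final | reagent = fluorogenic phosphatase substrate OMFP at 400 µM final | incubation = 50 min at room temperature | benchmarks = no-enzyme low control, uninhibited high control | medium = Bis-Tris pH 6.0, DTT, detergent | signal = fluorescence intensity of OMFP turnover product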
STEP block: STEP (human) phosphatase inhibition; AID 588621; hit rate 0.25% among 360,000; recombinant STEP, OMFP fluorogenic substrate, fluorescence; inhibition, % at 20 µM; P54829;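 active = inhibition at 20 µM, scaled per plate between control wells, above about 37%, limit read from the data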;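 also: 0% = DMSO with enzyme and substrate and 100% = substrate only without enzyme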
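Assay system: isolated STEP enzyme. Buffer or medium: pH 6.0 Bis-Tris with DTT and Tween 20. Also added: fluorogenic phosphatase substrate OMFP at 25 µM final. Dosing: 20 µM, 1% DMSO. Timing: 20 min reaction, room temperature, in the dark. Measured by: fluorescence intensity, excitation 480 nm, emission 540 nm. Evaluation: normalized % inhibition.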
Scp-1 inhibitor: inhibitors of human Scp-1 phosphatase; Recombinant Scp1, phosphopeptide, malachite green phosphate absorbance; hit rate 0.88% among 340,000; inhibition, % at 20 µM; AID 493091;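 active = inhibition above about 50% at 20 µM, limit read from the data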;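 also: plate controls were DMSO wells with enzyme for no effect and wells lacking enzyme for full effect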
Target sequence (Q9GZU7 76-261 limits assumed): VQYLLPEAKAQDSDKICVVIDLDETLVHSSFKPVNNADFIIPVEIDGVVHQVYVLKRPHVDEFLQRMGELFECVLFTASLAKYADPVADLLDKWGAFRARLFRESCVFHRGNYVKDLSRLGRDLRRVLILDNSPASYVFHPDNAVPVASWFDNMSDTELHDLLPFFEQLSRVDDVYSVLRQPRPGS
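Material – SCP-1 phosphatase catalytic domain, residues 76-261 · Buffer or medium – Acidic Tris acetate buffer with magnesium and detergent · Also added – Phospho 17-mer peptide substrate · Compound – single 20 µM dose, 1% DMSO · Times – 45 min room-temperature reaction, 5 min colour, 30 min stabiliser · Technique – Phosphate-binding colour reagent, absorbance read at 630 nm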
SUMO1 PPI mod: modulators of human SUMO1-mediated protein-protein interactions; hit rate 0.33% among 360,000; AID 602429; SUMO1 binding to a labelled peptide, TR-FRET, 1 h; inhibition, % at 20 µM; P63165; in the data active = inhibition above about 37%
Beacon interf DR: shows spectral interference in the DNMT1 beacon assay | IC50, µM | 200 tested, under 10 active | molecular beacon fluorescence, spectral interference counter-screen | shares compounds with DNMT1 inh; call rule not given here
DNMT1 confirm: confirmation of human DNMT1 inhibitors | shares compounds with DNMT1 inh | DNMT1 molecular beacon HinP1I cleavage, fluorescence | inhibition, % at 10 µM | hit rate 8% among 2,300 | AID 602385;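 active = average inhibition of at least 30% in the single-concentration confirmation test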
Beacon interf: shows spectral interference in the DNMT1 beacon assay; shares compounds with DNMT1 inh; DNMT1 molecular beacon spectral interference counterscreen, fluorescence 485/520; activation (fluorescence interference), % at 10 µM; hit rate 1% among 2,300;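 active = activation of at least 30% at 10 µM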;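 also: DNMT1 catalytic domain with a HinP1I cleavage step and a FAM/dabcyl DNA beacon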
An asterisk follows results filed as active; . = not tested or not shown.

SMILES	DNMT1 inh	CSN inh	LMPTP inh	STEP block	Scp-1 inhibitor	SUMO1 PPI mod	DNMT1 confirm	Beacon interf	others
CC(C)CCc1noc(CN(CC2CCC2)CC2CCCO2)n1 (stereo not drawn)	0.6	-1.6	-0.1	-1.5	2.5	-2.5	.	.
Cc1c(C(=O)N2CCOCC2)sc(NC(=O)c2ccccc2F)c1C#N	0.6	2.1	-0.4	1.5	0.7	5.5	.	.
COc1ccccc1C(=O)Nc1sc2c(c1C(=O)NCc1ccco1)CCCC2	51.0*	-0.2	0.0	-1.6	-10.4	-2.0	-0.7	-4.2
Cc1ccc(OCC(=O)Nc2nnc(S(=O)(=O)N3CCC(C)CC3)s2)cc1	57.8*	11.1	6.7	2.0	3.1	2.6	-0.7	-2.9
CN(C)c1nc(N2CCOCC2)nc(N(c2ccccc2)c2ccccc2)n1	-0.7	6.2	-2.0	-4.9	-2.2	6.4	.	.
Cc1ncsc1CCC(=O)N1CCCC(Nc2ccc(F)c(F)c2)C1 (stereo not drawn)	2.6	-0.3	-0.7	0.0	-7.1	4.9	.	.
CCc1cc2c(SCC#N)ncnc2s1	3.8	5.5	0.4	2.6	-4.5	0.2	.	.
CC(NC(=O)CN(c1ccc(Cl)cc1)S(C)(=O)=O)c1ccccc1 (stereo not drawn)	57.5*	-5.6	-0.7	-2.5	-9.5	0.8	6.7	5.0
O=C1CSC(=S)N1Cc1ccccc1	3.3	2.8	-0.7	-1.3	.	4.0	.	.
Cc1ccc(-n2nc3ccc(NC(=O)c4ccco4)cc3n2)cc1	36.2	11.1	3.3	2.7	-12.2	29.2	.	.
Cc1ccc(CSCC(=O)Nc2cc(S(=O)(=O)N3CCOCC3)ccc2OCC(F)(F)F)cc1	-1.1	-3.9	-4.8	-2.2	-6.8	-7.3	.	.
COc1ccc(-c2cc(=O)oc3c(C)c(OC(=O)c4cccs4)ccc23)cc1	59.6*	-5.9	1.7	1.1	1.2	1.2	3.0	-8.6
Cc1ccccc1-n1c(SCC(=O)N2CCOCC2)nc(O)c(Cc2ccccc2)c1=O	-0.9	-0.4	-0.4	-0.5	3.8	2.9	.	.
N#Cc1ccccc1/C=N/Nc1nc(-c2ccccc2)c2cc(Cl)ccc2n1	65.8*	2.4	11.4	2.5	9.4	-5.8	3.5	-2.6
O=C(CCN1C(=O)/C(=C/C=C/c2ccccc2)SC1=S)Nc1cccnc1	61.5*	18.0	4.0	-0.3	-5.7	-7.5	0.1	-0.3
Cc1cc(C)cc(-n2c3nc4ccccc4nc3c3c(=O)n(Cc4ccco4)cnc32)c1	98.1*	22.2	56.3*	2.0	4.6	-0.2	-0.1	-3.8
Oc1ccc(/C=N/Nc2ccnc3cc(Cl)ccc23)c(O)c1O	-7.3	13.7	45.8	14.0	-12.4	9.7	.	.
O=C(Nc1cccc(-c2csc(Nc3ccccc3)n2)c1)c1ccccc1	-36.3	4.2	5.7	-1.2	6.1	2.0	.	.
C=CCSc1nc2sc3c(c2c(=O)n1-c1ccc(C)cc1)CCN(C)C3	2.2	0.0	2.1	5.4	-9.7	32.4	.	.
Cc1ccc(OCC(=O)NNC(=O)CSc2ncnc3sc(C)c(C)c23)cc1	53.9*	37.6*	1.8	-0.6	-0.7	-7.9	2.8	4.7
COC(=O)c1cc(Nc2cc(C)c3c(O)cccc3n2)cc(C(=O)OC)c1	-14.4	2.1	42.7	2.2	0.2	8.7	.	.
CCCCCCCCCC(=O)O	-3.2	2.8	0.3	3.1	1.4	0.7	.	.
O=S(=O)(c1ccc(NC(=S)N2CCCCC2CO)cc1)N1CCOCC1 (stereo not drawn)	60.2*	0.7	-1.1	-0.8	.	-0.3	-0.6	-4.1
C=C(C)[C@@H]1CCC2(C(=O)O)CC[C@]3(C)[C@H](CC[C@@H]4[C@@]5(C)CCC(=O)C(C)(C)[C@@H]5CC[C@]43C)[C@@H]12 (stereo partly drawn)	55.0*	2.5	2.1	0.9	4.4	2.4	1.0	-7.8
Cc1ccc(C)c(S(=O)(=O)N(C)C2CCS(=O)(=O)C2)c1 (stereo not drawn)	-0.4	3.2	0.3	1.8	-6.9	-1.0	.	.
SMILES	DNMT1 inh	CSN inh	LMPTP inh	STEP block	Scp-1 inhibitor	SUMO1 PPI mod	DNMT1 confirm	Beacon interf	others
N#Cc1cnn(Cc2ccccc2)c1N	71.5*	-3.3	-4.6	-1.8	-8.5	2.8	2.0	2.6
COC(=O)c1sccc1NC(=O)c1cc(-c2cccc(C)c2)nc2ccccc12	50.1*	1.9	1.3	-5.4	7.1	-2.4	-0.1	-11.9
COc1ccc2nc(/C(C#N)=C\c3ccc(Oc4ccc([N+](=O)[O-])cn4)cc3)[nH]c2c1	57.3*	1.6	3.2	2.5	-2.7	-3.4	1.9	2.2
Cc1nc2ccccc2c(=O)n1Cc1ccco1	-4.3	-1.0	-1.6	3.6	-7.8	6.6	.	.
COc1ccc(-c2c(-c3cc(OC)cc(OC)c3)n(C)c3ccc(-c4cnc(N)nc4)cc23)cc1	54.2*	-2.7	-1.0	-0.2	4.4	-1.2	-0.1	-2.0
Nc1c(N(CCC2=CCCCC2)C(=O)COc2ccc(F)cc2Cl)c(=O)[nH]c(=O)n1Cc1ccccc1	53.5*	7.8	-2.1	3.2	-10.4	2.1	2.3	2.0
CCN(c1ccccc1)S(=O)(=O)c1cc(NC(=O)CSc2n[nH]c(=O)[nH]c2=O)ccc1Cl	65.4*	-2.0	-0.2	-0.2	0.2	3.6	2.6	8.3
Nc1c(N(CCC2=CCCCC2)C(=O)COc2ccc([N+](=O)[O-])cc2)c(=O)[nH]c(=O)n1Cc1ccccc1	58.2*	-2.0	-2.6	0.7	-3.9	-1.9	0.2	4.1
CCCCC(=O)Nc1ccc(N2CCCC2)cc1	76.9*	-3.3	9.3	4.0	-3.6	-7.4	1.4	3.1
CCOC(=O)C(C(C)C)C(N)Cc1ccc(F)cc1 (stereo not drawn)	-2.7	-2.3	-2.2	-1.9	-3.2	0.8	.	.
Cc1ccc(Cc2c(-c3ccc(C#N)cc3)nc3ccc(Cl)cn23)cc1	0.8	11.2	2.8	-1.3	.	-0.7	.	.
O=C(CCc1nc2ccccc2c(=O)[nH]1)Nc1nnc(SCc2ccccc2)s1	66.5*	16.3	4.3	1.3	5.1	8.9	0.1	-6.2
O=C(NCc1ccccc1Cl)[C@H]1CCCN1C(=O)[C@H]1CCCN1C(=O)c1cccc2ccccc12	.	2.2	-0.6	.	.	7.7	.	.
CCOC(=O)N1CCC(NS(=O)(=O)c2ccc3c(c2)oc(=O)n3C)CC1	52.7*	12.3	-0.3	-0.7	-2.5	-0.3	2.7	4.4
Fc1cccc(Cl)c1CNCc1cccnc1	0.8	-5.5	-2.3	0.9	-5.0	0.3	.	.
